Measured values taken from ChEMBL document CHEMBL1687885, “Ethanesulfohydroxamic acid ester prodrugs of nonsteroidal anti-inflammatory drugs (NSAIDs): synthesis, nitric oxide and nitroxyl release, cyclooxygenase inhibition, anti-inflammatory, and ulcerogenicity index studies” (J Med Chem, 2011).

What was measured:
[1] = target: T1, Prostaglandin G/H synthase 1 (Ovis aries, UniProt P05979); assay: Inhibition of ovine COX-1
T1 sequence (P05979 whole entry): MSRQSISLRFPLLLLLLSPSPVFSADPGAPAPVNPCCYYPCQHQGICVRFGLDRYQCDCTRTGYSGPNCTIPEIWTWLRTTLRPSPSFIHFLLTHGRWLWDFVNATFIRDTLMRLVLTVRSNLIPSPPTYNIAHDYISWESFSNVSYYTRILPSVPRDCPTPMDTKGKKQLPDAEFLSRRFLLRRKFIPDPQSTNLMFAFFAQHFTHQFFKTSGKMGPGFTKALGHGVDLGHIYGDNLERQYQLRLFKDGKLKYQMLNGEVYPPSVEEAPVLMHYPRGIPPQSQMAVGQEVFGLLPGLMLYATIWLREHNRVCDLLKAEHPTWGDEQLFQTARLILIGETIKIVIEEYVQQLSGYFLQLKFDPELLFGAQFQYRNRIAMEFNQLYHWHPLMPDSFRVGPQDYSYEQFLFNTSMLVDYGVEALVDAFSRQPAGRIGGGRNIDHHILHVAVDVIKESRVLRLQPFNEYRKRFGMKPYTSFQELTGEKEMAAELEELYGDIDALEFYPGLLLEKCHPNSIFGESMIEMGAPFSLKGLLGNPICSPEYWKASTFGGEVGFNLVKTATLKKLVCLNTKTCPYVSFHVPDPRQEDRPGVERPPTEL

[2] = Chemical stability of the compound in phosphate buffered saline of pH 7.4 assessed as NO release at 50 uM after 1.5 hr by Griess assay; settings: buffer, pH 7.4, 1.5 h
[3] = Induction of HNO release per mol of compound in 0.6 mL MeOH and 0.2 mL of 1 M NaOH after 2 hr by gas chromatographic analysis; format: physicochemical
In short: (§1)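 HNO measured indirectly as N2O under anaerobic conditions: compound at 50 mM in 0.6 mL MeOH plus 0.2 mL 1 M NaOH; headspace (0.25 mL) injected at 2 and 24 h onto GC with thermal conductivity detector and Porapak Q column. % based on 2 mol HNO per mol N2O; mean of three experiments.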

[4] = Induction of HNO release per mol of compound in 0.6 mL MeOH, 0.2 mL of 1 M NaOH and 100 mM glutathione after 24 hr by gas chromatographic analysis; format: physicochemical
In short: (§2)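 Compound 50 mM in MeOH-based solvent containing 100 mM glutathione and 250 mM NaOH (25 mM NaOH for some compounds); headspace N2O sampled at 2 and 24 h by GC with thermal conductivity detection. % HNO from 2 mol HNO per mol N2O; mean of three.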

[5] = Induction of HNO release per mol of compound in 0.6 mL MeOH and 0.2 mL of 700 mM Tris buffer solution after 24 hr by gas chromatographic analysis
[6] = Induction of HNO release per mol of compound in 0.6 mL MeOH and 0.2 mL of 1 M NaOH after 24 hr by gas chromatographic analysis; format: physicochemical; in short: as §1
[7] = Induction of HNO release per mol of compound in 0.6 mL MeOH and 0.2 mL of 700 mM Tris buffer solution after 2 hr by gas chromatographic analysis
[8] = Induction of HNO release per mol of compound in 0.6 mL MeOH, 0.2 mL of 1 M NaOH and 100 mM glutathione after 2 hr by gas chromatographic analysis; format: physicochemical; in short: as §2
[9] = Chemical stability of the compound in phosphate buffered containg rat serum of pH 7.4 assessed as NO release at 50 uM after 1.5 hr by Griess assay; settings: pH 7.4, 1.5 h
Rattus norvegicus [10] = assay: Antiinflammatory activity in Sprague-Dawley rat assessed as inhibition of carrageenam-induced paw edema at 327 umol/kg, po administered 1 hr before carrageenan challenge measured after 3 hrs by Plethysmometer; format: functional
In short: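 Male Sprague-Dawley rats (160-180 g), three per group. Test agent was suspended in water with 1% methylcellulose and given orally 1 h before 0.05 mL 1% carrageenan in 0.9% NaCl was injected subcutaneously under the plantar skin of the right hind paw. Controls received vehicle only. Paw volume was measured at 0 and 3 h by plethysmometer. Result is % inhibition of inflammation, n = 3, with SEM.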

Rattus norvegicus [11] = assay: Antiinflammatory activity in po dosed Sprague-Dawley rat assessed as inhibition of carrageenam-induced paw edema administered 1 hr before carrageenan challenge measured after 3 hrs by Plethysmometer; format: functional; settings: read-out: ID50 (the source's name)
In short: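 Male Sprague-Dawley rats (160-180 g), three per group; compounds suspended in water with 1% methyl cellulose given orally at no fewer than three doses (2.8-112 mg/kg range) 1 h before subplantar injection of 0.05 mL 1% carrageenan in 0.9% NaCl into right hind paw. Vehicle-only controls. Paw volume measured by plethysmometer at 0 and 3 h; ID50 from dose-response curve.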

Rattus norvegicus [12] = assay: Ulcerogenic activity in 12 fasting Sprague-Dawley rat assessed as ulcer index at 80 umol/kg, po measured after 6 hrs by magnifier lenses; format: toxicity, organism-based; settings: in vivo
In short: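 Rats fasted (water allowed) 12 h, then given 80 μmol/kg orally suspended in 1.7 mL 1% methylcellulose; vehicle controls. After 6 h, CO2 euthanasia; stomachs opened along greater curvature, rinsed, ulcers counted and measured with magnifier lenses. UI = summed ulcer length (mm) per stomach averaged over n = 3 per group.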

Rattus norvegicus [13] = assay: Antiinflammatory activity in Sprague-Dawley rat assessed as inhibition of carrageenam-induced paw edema at 100 mg/kg, po administered 1 hr before carrageenan challenge measured after 3 hrs by Plethysmometer; format: functional
In short: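 Male Sprague-Dawley rats (160-180 g), three per group, received the test compound orally as a suspension in water with 1% methyl cellulose. One hour later, 0.05 mL of 1% carrageenan in 0.9% NaCl was injected subcutaneously into the right hind paw plantar skin. Controls received vehicle alone. Paw volume was read at 0 and 3 h, and % inhibition was reported with SEM (n = 3).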

SMILES	IC50 [1]	Activity [2]	Activity [3]	Activity [4]	Activity [5]	Activity [6]	Activity [7]	Activity [8]	Activity [9]	inhibition in vivo at 327 µmol/kg (Rattus norvegicus [10])	ED50 (Rattus norvegicus [11])	UI (Rattus norvegicus [12])	inhibition in vivo at 100 mg/kg (Rattus norvegicus [13])
CONS(=O)(=O)CCOC(=O)C(C)c1ccc(CC(C)C)cc1 (configuration not stated)	14.6 µM	4.3%	0%	0%	0%	0%	0%	0%	0.9%	78.9%	–	–	–
COc1ccc2c(c1)c(CC(=O)OCCS(=O)(=O)NO)c(C)n2C(=O)c1ccc(Cl)cc1	77.7 µM	44.5%	20%	1%	0%	1%	0%	1%	3.2%	–	19.1 µmol/kg	0	–
COc1ccc2cc([C@H](C)C(=O)O)ccc2c1 [NAPROXEN]	–	–	–	–	–	–	–	–	–	–	29.7 µmol/kg	–	–
O=C(Cc1ccccc1)OCCS(=O)(=O)NO	> 100 µM	54.3%	23%	7%	0%	21%	0%	0%	4.8%	–	–	–	12.4%
CC(C)Cc1ccc(C(C)C(=O)OCCS(=O)(=O)NO)cc1 (configuration not stated)	1.1 µM	46.3%	25%	7%	0%	24%	0%	0%	2.1%	79.5%	–	–	–
COc1ccc2cc([C@H](C)C(=O)OCCS(=O)(=O)NO)ccc2c1	4.5 µM	52.9%	24%	4%	0%	23%	0%	2%	1.3%	–	11.8 µmol/kg	–	–
CCS(=O)(=O)NO [ETHANESULFONYLHYDROXAMIC ACID]	> 100 µM	54.5%	24%	0%	0%	7%	0%	0%	1.4%	–	–	–	–
COc1ccc2c(c1)c(CC(=O)O)c(C)n2C(=O)c1ccc(Cl)cc1 [INDOMETHACIN]	–	–	–	–	–	–	–	–	–	–	–	64.5	–
